# In ChEMBL document CHEMBL1141098, “Molecular modeling of wild-type and D816V c-Kit inhibition based on ATP-competitive binding of ellipticine derivatives to tyrosine kinases” (J Med Chem, 2005):
# Tests used:
# [1] = target: Mast/stem cell growth factor receptor Kit (Homo sapiens, UniProt P10721, D816V); assay: Inhibitory concentration against c-Kit D816V type expressed in recombinant baculovirus
# Outline: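 Recombinant c-Kit D816V expressed in baculovirus-infected High Five cells (MOI 10, harvested 90 h), purified by ion exchange then Ni affinity chromatography. ELISA on poly-Glu/Tyr (1:4)-coated wells; 10 nM final enzyme in 10 mM MgCl2, 1 mM MnCl2, 1 mM vanadate, 20 mM HEPES pH 7.3, BSA; 15 min at 25 °C, EDTA stop. Anti-phosphotyrosine-HRP detection, OPD, absorbance 492 nm; IC50 from inhibition.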
# [2] = target: Mast/stem cell growth factor receptor Kit (Homo sapiens, UniProt P10721); assay: Inhibitory concentration against c-Kit wild type expressed in recombinant baculovirus
# Mast/stem cell growth factor receptor Kit (Homo sapiens, UniProt P10721), sequence (P10721 whole entry): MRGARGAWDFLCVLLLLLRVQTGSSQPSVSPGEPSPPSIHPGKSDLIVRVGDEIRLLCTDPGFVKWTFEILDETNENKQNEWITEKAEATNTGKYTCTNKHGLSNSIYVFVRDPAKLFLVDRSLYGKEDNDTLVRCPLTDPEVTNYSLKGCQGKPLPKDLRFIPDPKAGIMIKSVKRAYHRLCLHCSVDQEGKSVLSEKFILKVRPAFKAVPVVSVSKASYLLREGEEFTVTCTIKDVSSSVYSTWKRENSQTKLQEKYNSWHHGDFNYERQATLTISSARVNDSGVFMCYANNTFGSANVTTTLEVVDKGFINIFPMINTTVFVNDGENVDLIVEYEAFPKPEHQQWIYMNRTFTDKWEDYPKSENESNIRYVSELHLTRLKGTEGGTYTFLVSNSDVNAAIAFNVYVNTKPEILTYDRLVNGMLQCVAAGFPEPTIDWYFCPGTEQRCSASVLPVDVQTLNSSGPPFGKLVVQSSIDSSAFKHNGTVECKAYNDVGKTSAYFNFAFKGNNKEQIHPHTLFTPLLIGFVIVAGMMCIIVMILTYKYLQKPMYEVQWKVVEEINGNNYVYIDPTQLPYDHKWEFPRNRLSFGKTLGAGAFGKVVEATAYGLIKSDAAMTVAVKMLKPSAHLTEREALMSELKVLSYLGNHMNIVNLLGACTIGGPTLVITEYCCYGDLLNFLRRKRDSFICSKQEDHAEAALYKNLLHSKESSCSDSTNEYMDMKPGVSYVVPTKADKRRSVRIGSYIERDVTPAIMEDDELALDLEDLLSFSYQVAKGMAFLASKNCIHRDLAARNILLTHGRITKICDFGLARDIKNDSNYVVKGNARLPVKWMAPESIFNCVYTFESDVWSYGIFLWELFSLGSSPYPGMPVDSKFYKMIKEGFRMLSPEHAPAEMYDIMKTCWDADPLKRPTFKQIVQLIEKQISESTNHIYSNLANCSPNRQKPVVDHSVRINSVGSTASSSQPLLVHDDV
# [3] = target: Fibroblast growth factor receptor 3 (Homo sapiens, UniProt P22607); assay: Inhibitory activity against Fibroblast growth factor receptor 3
# Fibroblast growth factor receptor 3, sequence (P22607 whole entry): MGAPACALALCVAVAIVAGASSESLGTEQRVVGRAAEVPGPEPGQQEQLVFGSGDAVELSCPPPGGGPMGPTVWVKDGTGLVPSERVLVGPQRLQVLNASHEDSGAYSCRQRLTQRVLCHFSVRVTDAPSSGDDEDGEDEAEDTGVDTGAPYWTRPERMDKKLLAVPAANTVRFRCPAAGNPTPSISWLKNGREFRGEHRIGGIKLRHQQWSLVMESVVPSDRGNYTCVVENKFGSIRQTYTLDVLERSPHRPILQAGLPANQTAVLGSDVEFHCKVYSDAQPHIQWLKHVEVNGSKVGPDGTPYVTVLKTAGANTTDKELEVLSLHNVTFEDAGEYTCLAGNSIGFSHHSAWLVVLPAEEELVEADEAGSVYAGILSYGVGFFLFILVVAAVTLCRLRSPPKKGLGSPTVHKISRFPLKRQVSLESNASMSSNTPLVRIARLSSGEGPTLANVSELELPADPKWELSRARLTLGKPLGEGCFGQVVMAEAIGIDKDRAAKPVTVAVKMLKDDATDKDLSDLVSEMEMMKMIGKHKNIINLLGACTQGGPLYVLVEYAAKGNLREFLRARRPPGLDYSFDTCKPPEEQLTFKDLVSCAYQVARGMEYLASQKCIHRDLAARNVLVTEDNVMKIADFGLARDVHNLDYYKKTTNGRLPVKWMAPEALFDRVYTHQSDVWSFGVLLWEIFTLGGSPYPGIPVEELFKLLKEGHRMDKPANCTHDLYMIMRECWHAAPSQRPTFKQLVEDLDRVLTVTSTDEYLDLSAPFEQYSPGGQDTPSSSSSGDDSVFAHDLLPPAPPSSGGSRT
# Outline: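 Commercially supplied FGFR3 enzyme. Value is the IC50 for inhibition of kinase activity.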
# Mast/stem cell growth factor receptor Kit (Homo sapiens, UniProt P10721, D816V), sequence (P10721 26-976 D816V limits assumed): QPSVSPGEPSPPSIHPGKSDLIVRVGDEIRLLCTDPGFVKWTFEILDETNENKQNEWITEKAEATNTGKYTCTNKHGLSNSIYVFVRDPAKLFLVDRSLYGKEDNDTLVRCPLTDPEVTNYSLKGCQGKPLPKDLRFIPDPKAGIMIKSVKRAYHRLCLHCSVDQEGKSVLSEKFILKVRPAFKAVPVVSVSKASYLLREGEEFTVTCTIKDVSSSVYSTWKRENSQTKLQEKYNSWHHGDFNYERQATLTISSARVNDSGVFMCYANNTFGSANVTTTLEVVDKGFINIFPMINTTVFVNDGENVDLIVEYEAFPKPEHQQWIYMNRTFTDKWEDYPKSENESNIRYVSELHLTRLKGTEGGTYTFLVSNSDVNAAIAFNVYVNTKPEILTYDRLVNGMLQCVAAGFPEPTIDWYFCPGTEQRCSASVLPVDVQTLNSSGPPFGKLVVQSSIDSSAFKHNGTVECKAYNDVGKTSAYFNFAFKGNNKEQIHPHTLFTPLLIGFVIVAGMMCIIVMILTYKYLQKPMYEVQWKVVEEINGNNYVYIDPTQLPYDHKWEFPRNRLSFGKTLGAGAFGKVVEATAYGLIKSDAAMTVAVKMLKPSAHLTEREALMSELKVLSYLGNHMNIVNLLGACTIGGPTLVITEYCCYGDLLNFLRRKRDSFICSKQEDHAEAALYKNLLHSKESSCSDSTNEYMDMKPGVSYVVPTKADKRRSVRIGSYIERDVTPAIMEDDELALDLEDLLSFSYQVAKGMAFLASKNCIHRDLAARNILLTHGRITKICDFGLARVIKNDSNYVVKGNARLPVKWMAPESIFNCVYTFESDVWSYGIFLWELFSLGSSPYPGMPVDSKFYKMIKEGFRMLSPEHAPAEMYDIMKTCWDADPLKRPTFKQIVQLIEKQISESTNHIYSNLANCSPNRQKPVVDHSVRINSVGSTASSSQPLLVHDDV
Compound,IC50 [1] [nM],IC50 [2] [nM],IC50 [3] [nM]
Cc1c2cc[n+](C)cc2c(C)c2c1[nH]c1ccc(O)cc12,400,400,500
Cc1c2ccncc2c(C)c2c1[nH]c1ccc(Br)cc12,> 10000,> 10000,
CCN(CC)CC[n+]1ccc2c(C)c3[nH]c4ccc(O)cc4c3c(C)c2c1,300,450,
CCN(CC)CCCNc1nccc2c(C)c3[nH]c4ncccc4c3cc12,1900,2300,
COc1ccc2[nH]c3c(C)c4ccncc4c(C)c3c2c1,600,800,
Cc1c2ccncc2c(C)c2c1[nH]c1ccc(O)cc12,400,400,400
CCN(CC)CCCNc1nccc2c(C)c3[nH]c4ccc(OC)cc4c3cc12,2000,2500,
CCN(CC)CCCNc1nccc2c(C)c3[nH]c4ccc(O)cc4c3c(C)c12,1200,1400,
CCN(CC)CCCNc1nccc2c(C)c3c(c(C)c12)c1cc(O)ccc1n3C,3600,2500,1400
Cc1c2ccncc2c(C)c2c1[nH]c1ccccc12 [ELLIPTECINE],> 10000,> 10000,
